Source: publication PMC4955388 (Bioorganic & medicinal chemistry letters, 2016)
Like-named read-outs stand apart in the source and are kept apart here.

Key:
[1] = Intrinsic clearance in rat hepatic microsomes and predicted hepatic clearance; assay type: in vitro ADME; details: for Rat CLHEP (predicted hepatic clearance): calculated from rat microsomal CLINT; for CLint scaled at 1 µM: rat, liver microsomes
[2] = assay type: in vivo, rat; details: 1 h; for Concentration, Plasma HPV: hepatic portal vein
Summary of the method: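 Rats received 10 mg/kg test compound orally, with vehicle or co-dosed with 1-aminobenzotriazole, a pan-irreversible cytochrome P450 inhibitor. At 1 h, concentrations were measured in systemic plasma, hepatic portal vein plasma and brain.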

[3] = po 10 mg/kg with vehicle (no ABT)

For `Cc1ccc(S(=O)(=O)n2ccc(NC(=O)c3ccccn3)c2)cc1` [11l], the “Rat CLHEP (predicted hepatic clearance)” value [1] was 68.2 mL/min/kg and the CLint scaled at 1 µM [1] was 2700 mL/min/kg.

In the case of `Cc1cccc(S(=O)(=O)n2ccc(NC(=O)c3ccccn3)c2)c1` [11m], the “Rat CLHEP (predicted hepatic clearance)” value [1] was 68.8 mL/min/kg and the CLint scaled at 1 µM [1] was 4040 mL/min/kg.

In the case of `O=C(Nc1ccn(S(=O)(=O)c2ccc(Cl)cc2)c1)c1ccccn1` [11o], the “Rat CLHEP (predicted hepatic clearance)” value [1] was 65.9 mL/min/kg and the CLint scaled at 1 µM [1] was 1130 mL/min/kg.

Work on `Cc1ccc(S(=O)(=O)n2ccc(NC(=O)c3ccccn3)c2)cc1C` [11r, N-(1-((3,4-Dimethylphenyl)sulfonyl)-1H-pyrrol-3-yl)picolinamide] yielded a CLint scaled at 1 µM [1] of 293 mL/min/kg.

With `Cc1ccc(S(=O)(=O)n2cc(NC(=O)c3ccccn3)cn2)cc1C` [11s] the “Rat CLHEP (predicted hepatic clearance)” value [1] was 68.7 mL/min/kg and the CLint scaled at 1 µM [1] was 3800 mL/min/kg.

In the case of `Cc1cc(S(=O)(=O)n2ccc(NC(=O)c3ccccn3)c2)ccc1Cl` [11t], the “Rat CLHEP (predicted hepatic clearance)” value [1] was 68.6 mL/min/kg, the CLint scaled at 1 µM [1] was 3440 mL/min/kg and the “Concentration, Brain” value ([2]; po 10 mg/kg co-dosed with ABT) was 175.5 ng/mg or g. The “Concentration, Plasma systemic” value ([2]; po 10 mg/kg co-dosed with ABT) was 198.5 ng/mg or g, the “Concentration, Plasma HPV” value ([2]; po 10 mg/kg co-dosed with ABT) was 764.5 ng/mg or g and the “Concentration, Brain” value [2, 3] was 8.1 ng/mg or g. For the same compound, the “Concentration, Plasma systemic” value [2, 3] was 7.4 ng/mg or g and the “Concentration, Plasma HPV” value [2, 3] was 731 ng/mg or g.
